# Results taken from ChEMBL document CHEMBL3044834, “Novel protoporphyrinogen oxidase inhibitors: 3H-pyrazolo[3,4-d][1,2,3]triazin-4-one derivatives” (J Agric Food Chem, 2008).
# Tested on: Amaranthus retroflexus
# Assay: Herbicidal activity against Amaranthus retroflexus assessed as inhibition of fresh weed plant weight at 187.5 g/ha using pre-emergence treatment protocol
# Assay type: functional
row,Structure (SMILES),inhibition at 187.5 g/ha
1,C=CCOc1cc(-n2nnc3nn(CC=C)cc3c2=O)c(F)cc1Cl,100%

# Tested on: Echinochloa crus-galli
# Assay: Herbicidal activity against Echinochloa crus-galli (barnyard grass) assessed as inhibition of fresh weed plant weight at 750 g/ha using post-emergence treatment protocol
# Assay type: functional
# Procedure, shortened: (§1)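 Test compounds made up as emulsions by dissolving in 100 µL N,N-dimethylformamide, then adding a little Tween 20 and water. For post-emergence, weed seedlings at one leaf and one stem were sprayed at the same rates as the pre-emergence test. Fresh weight was recorded 15 days after treatment and expressed as percent inhibition versus controls. All treatments were run in triplicate.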
row,Structure (SMILES),inhibition at 750 g/ha
1,C=CCOc1cc(-n2nnc3nn(CC=C)cc3c2=O)c(F)cc1Cl,18%

# Tested on: Echinochloa crus-galli
# Assay: Herbicidal activity against Echinochloa crus-galli (barnyard grass) assessed as inhibition of fresh weed plant weight at 187.5 g/ha using pre-emergence treatment protocol
# Assay type: functional
# Procedure, shortened: as §1
row,Structure (SMILES),inhibition at 187.5 g/ha
1,C=CCOc1cc(-n2nnc3nn(CC=C)cc3c2=O)c(F)cc1Cl,0%

# Tested on: Brassica rapa subsp. oleifera
# Assay: Herbicidal activity against Brassica rapa subsp. oleifera assessed as inhibition of fresh weed plant weight at 375 g/ha using pre-emergence treatment protocol
# Assay type: functional
row,Structure (SMILES),inhibition at 375 g/ha
1,C=CCOc1cc(-n2nnc3nn(CC=C)cc3c2=O)c(F)cc1Cl,13.4%

# Tested on: Brassica rapa subsp. oleifera
# Assay: Herbicidal activity against Brassica rapa subsp. oleifera assessed as inhibition of fresh weed plant weight at 750 g/ha using post-emergence treatment protocol
# Assay type: functional
# Procedure, shortened: as §1
row,Structure (SMILES),inhibition at 750 g/ha
1,C=CCOc1cc(-n2nnc3nn(CC=C)cc3c2=O)c(F)cc1Cl,32.6%

# Tested on: Amaranthus retroflexus
# Assay: Herbicidal activity against Amaranthus retroflexus assessed as inhibition of fresh weed plant weight at 1500 g/ha using pre-emergence treatment protocol
# Assay type: functional
row,Structure (SMILES),inhibition at 1500 g/ha
1,C=CCOc1cc(-n2nnc3nn(CC=C)cc3c2=O)c(F)cc1Cl,100%

# Tested on: Digitaria sanguinalis
# Assay: Herbicidal activity against Digitaria sanguinalis (hairy crabgrass) assessed as inhibition of fresh weed plant weight at 1500 g/ha using post-emergence treatment protocol
# Assay type: functional
# Procedure, shortened: as §1
row,Structure (SMILES),inhibition at 1500 g/ha
1,C=CCOc1cc(-n2nnc3nn(CC=C)cc3c2=O)c(F)cc1Cl,60.7%

# Tested on: Digitaria sanguinalis
# Assay: Herbicidal activity against Digitaria sanguinalis (hairy crabgrass) assessed as inhibition of fresh weed plant weight at 375 g/ha using pre-emergence treatment protocol
# Assay type: functional
row,Structure (SMILES),inhibition at 375 g/ha
1,C=CCOc1cc(-n2nnc3nn(CC=C)cc3c2=O)c(F)cc1Cl,4.3%

# Tested on: Brassica rapa subsp. oleifera
# Assay: Herbicidal activity against Brassica rapa subsp. oleifera assessed as inhibition of fresh weed plant weight at 187.5 g/ha using post-emergence treatment protocol
# Assay type: functional
# Procedure, shortened: as §1
row,Structure (SMILES),inhibition at 187.5 g/ha
1,C=CCOc1cc(-n2nnc3nn(CC=C)cc3c2=O)c(F)cc1Cl,6.3%

# Tested on: Brassica rapa subsp. oleifera
# Assay: Herbicidal activity against Brassica rapa subsp. oleifera assessed as inhibition of fresh weed plant weight at 187.5 g/ha using pre-emergence treatment protocol
# Assay type: functional
row,Structure (SMILES),inhibition at 187.5 g/ha
1,C=CCOc1cc(-n2nnc3nn(CC=C)cc3c2=O)c(F)cc1Cl,3%

# Tested on: Amaranthus retroflexus
# Assay: Herbicidal activity against Amaranthus retroflexus assessed as inhibition of fresh weed plant weight at 750 g/ha using post-emergence treatment protocol
# Assay type: functional
# Procedure, shortened: as §1
row,Structure (SMILES),inhibition at 750 g/ha
1,C=CCOc1cc(-n2nnc3nn(CC=C)cc3c2=O)c(F)cc1Cl,100%

# Tested on: Brassica rapa subsp. oleifera
# Assay: Herbicidal activity against Brassica rapa subsp. oleifera assessed as inhibition of fresh weed plant weight at 375 g/ha using post-emergence treatment protocol
# Assay type: functional
# Procedure, shortened: as §1
row,Structure (SMILES),inhibition at 375 g/ha
1,C=CCOc1cc(-n2nnc3nn(CC=C)cc3c2=O)c(F)cc1Cl,8.6%

# Tested on: Amaranthus retroflexus
# Assay: Herbicidal activity against Amaranthus retroflexus assessed as inhibition of fresh weed plant weight at 187.5 g/ha using post-emergence treatment protocol
# Assay type: functional
# Procedure, shortened: as §1
row,Structure (SMILES),inhibition at 187.5 g/ha
1,C=CCOc1cc(-n2nnc3nn(CC=C)cc3c2=O)c(F)cc1Cl,36.6%

# Tested on: Brassica rapa subsp. oleifera
# Assay: Herbicidal activity against Brassica rapa subsp. oleifera assessed as inhibition of fresh weed plant weight at 1500 g/ha using pre-emergence treatment protocol
# Assay type: functional
row,Structure (SMILES),inhibition at 1500 g/ha
1,C=CCOc1cc(-n2nnc3nn(CC=C)cc3c2=O)c(F)cc1Cl,50.7%

# Tested on: Echinochloa crus-galli
# Assay: Herbicidal activity against Echinochloa crus-galli (barnyard grass) assessed as inhibition of fresh weed plant weight at 187.5 g/ha using post-emergence treatment protocol
# Assay type: functional
# Procedure, shortened: as §1
row,Structure (SMILES),inhibition at 187.5 g/ha
1,C=CCOc1cc(-n2nnc3nn(CC=C)cc3c2=O)c(F)cc1Cl,14.1%

# Tested on: Echinochloa crus-galli
# Assay: Herbicidal activity against Echinochloa crus-galli (barnyard grass) assessed as inhibition of fresh weed plant weight at 750 g/ha using pre-emergence treatment protocol
# Assay type: functional
row,Structure (SMILES),inhibition at 750 g/ha
1,C=CCOc1cc(-n2nnc3nn(CC=C)cc3c2=O)c(F)cc1Cl,22.1%

# Tested on: Amaranthus retroflexus
# Assay: Herbicidal activity against Amaranthus retroflexus assessed as inhibition of fresh weed plant weight at 375 g/ha using post-emergence treatment protocol
# Assay type: functional
# Procedure, shortened: as §1
row,Structure (SMILES),inhibition at 375 g/ha
1,C=CCOc1cc(-n2nnc3nn(CC=C)cc3c2=O)c(F)cc1Cl,100%

# Tested on: Echinochloa crus-galli
# Assay: Herbicidal activity against Echinochloa crus-galli (barnyard grass) assessed as inhibition of fresh weed plant weight at 375 g/ha using pre-emergence treatment protocol
# Assay type: functional
# Procedure, shortened: as §1
row,Structure (SMILES),inhibition at 375 g/ha
1,C=CCOc1cc(-n2nnc3nn(CC=C)cc3c2=O)c(F)cc1Cl,18.4%

# Tested on: Amaranthus retroflexus
# Assay: Herbicidal activity against Amaranthus retroflexus assessed as inhibition of fresh weed plant weight at 1500 g/ha using post-emergence treatment protocol
# Assay type: functional
# Procedure, shortened: as §1
row,Structure (SMILES),inhibition at 1500 g/ha
1,C=CCOc1cc(-n2nnc3nn(CC=C)cc3c2=O)c(F)cc1Cl,100%

# Tested on: Digitaria sanguinalis
# Assay: Herbicidal activity against Digitaria sanguinalis (hairy crabgrass) assessed as inhibition of fresh weed plant weight at 1500 g/ha using pre-emergence treatment protocol
# Assay type: functional
row,Structure (SMILES),inhibition at 1500 g/ha
1,C=CCOc1cc(-n2nnc3nn(CC=C)cc3c2=O)c(F)cc1Cl,18%

# Tested on: Digitaria sanguinalis
# Assay: Herbicidal activity against Digitaria sanguinalis (hairy crabgrass) assessed as inhibition of fresh weed plant weight at 375 g/ha using post-emergence treatment protocol
# Assay type: functional
# Procedure, shortened: as §1
row,Structure (SMILES),inhibition at 375 g/ha
1,C=CCOc1cc(-n2nnc3nn(CC=C)cc3c2=O)c(F)cc1Cl,33.3%

# Tested on: Amaranthus retroflexus
# Assay: Herbicidal activity against Amaranthus retroflexus assessed as inhibition of fresh weed plant weight at 375 g/ha using pre-emergence treatment protocol
# Assay type: functional
row,Structure (SMILES),inhibition at 375 g/ha
1,C=CCOc1cc(-n2nnc3nn(CC=C)cc3c2=O)c(F)cc1Cl,100%

# Tested on: Brassica rapa subsp. oleifera
# Assay: Herbicidal activity against Brassica rapa subsp. oleifera assessed as inhibition of fresh weed plant weight at 1500 g/ha using post-emergence treatment protocol
# Assay type: functional
# Procedure, shortened: as §1
row,Structure (SMILES),inhibition at 1500 g/ha
1,C=CCOc1cc(-n2nnc3nn(CC=C)cc3c2=O)c(F)cc1Cl,60.8%

# Tested on: Brassica rapa subsp. oleifera
# Assay: Herbicidal activity against Brassica rapa subsp. oleifera assessed as inhibition of fresh weed plant weight at 750 g/ha using pre-emergence treatment protocol
# Assay type: functional
row,Structure (SMILES),inhibition at 750 g/ha
1,C=CCOc1cc(-n2nnc3nn(CC=C)cc3c2=O)c(F)cc1Cl,23.9%

# Tested on: Echinochloa crus-galli
# Assay: Herbicidal activity against Echinochloa crus-galli (barnyard grass) assessed as inhibition of fresh weed plant weight at 1500 g/ha using post-emergence treatment protocol
# Assay type: functional
# Procedure, shortened: as §1
row,Structure (SMILES),inhibition at 1500 g/ha
1,C=CCOc1cc(-n2nnc3nn(CC=C)cc3c2=O)c(F)cc1Cl,35.8%

# Tested on: Digitaria sanguinalis
# Assay: Herbicidal activity against Digitaria sanguinalis (hairy crabgrass) assessed as inhibition of fresh weed plant weight at 187.5 g/ha using post-emergence treatment protocol
# Assay type: functional
# Procedure, shortened: as §1
row,Structure (SMILES),inhibition at 187.5 g/ha
1,C=CCOc1cc(-n2nnc3nn(CC=C)cc3c2=O)c(F)cc1Cl,22.2%

# Tested on: Digitaria sanguinalis
# Assay: Herbicidal activity against Digitaria sanguinalis (hairy crabgrass) assessed as inhibition of fresh weed plant weight at 187.5 g/ha using pre-emergence treatment protocol
# Assay type: functional
row,Structure (SMILES),inhibition at 187.5 g/ha
1,C=CCOc1cc(-n2nnc3nn(CC=C)cc3c2=O)c(F)cc1Cl,0%

# Tested on: Amaranthus retroflexus
# Assay: Herbicidal activity against Amaranthus retroflexus assessed as inhibition of fresh weed plant weight at 750 g/ha using pre-emergence treatment protocol
# Assay type: functional
# Procedure, shortened: as §1
row,Structure (SMILES),inhibition at 750 g/ha
1,C=CCOc1cc(-n2nnc3nn(CC=C)cc3c2=O)c(F)cc1Cl,100%

# Tested on: Echinochloa crus-galli
# Assay: Herbicidal activity against Echinochloa crus-galli (barnyard grass) assessed as inhibition of fresh weed plant weight at 375 g/ha using post-emergence treatment protocol
# Assay type: functional
# Procedure, shortened: as §1
row,Structure (SMILES),inhibition at 375 g/ha
1,C=CCOc1cc(-n2nnc3nn(CC=C)cc3c2=O)c(F)cc1Cl,16.1%

# Tested on: Echinochloa crus-galli
# Assay: Herbicidal activity against Echinochloa crus-galli (barnyard grass) assessed as inhibition of fresh weed plant weight at 1500 g/ha using pre-emergence treatment protocol
# Assay type: functional
row,Structure (SMILES),inhibition at 1500 g/ha
1,C=CCOc1cc(-n2nnc3nn(CC=C)cc3c2=O)c(F)cc1Cl,39.6%

# Tested on: Digitaria sanguinalis
# Assay: Herbicidal activity against Digitaria sanguinalis (hairy crabgrass) assessed as inhibition of fresh weed plant weight at 750 g/ha using post-emergence treatment protocol
# Assay type: functional
# Procedure, shortened: as §1
row,Structure (SMILES),inhibition at 750 g/ha
1,C=CCOc1cc(-n2nnc3nn(CC=C)cc3c2=O)c(F)cc1Cl,44.4%

# Tested on: Digitaria sanguinalis
# Assay: Herbicidal activity against Digitaria sanguinalis (hairy crabgrass) assessed as inhibition of fresh weed plant weight at 750 g/ha using pre-emergence treatment protocol
# Assay type: functional
row,Structure (SMILES),inhibition at 750 g/ha
1,C=CCOc1cc(-n2nnc3nn(CC=C)cc3c2=O)c(F)cc1Cl,8.7%
